Only some compounds are listed: those with a hit (about 1.4% of all), similar ones and a draw of the others.
CAL PDZ FP-1: CAL PDZ peptide-binding inhibitors, primary screen, biochemical, fluorescence polarization, Cer-tagged CAL PDZ, HTS | Golgi-associated PDZ and coiled-coil motif-containing protein (Homo sapiens), Q9HD26 | purified CAL PDZ, TMR-peptide fluorescence polarization, 1 h | inhibition, % at 20 µM | 330,000 compounds, 0.02% hits | AID 504414, 2011;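 active = highest replicate inhibition of at least 40%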
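Material: tagged CAL PDZ protein CerCALP, purified; buffer or medium: sodium phosphate/NaCl buffer pH 7.4 with TCEP, IgG, Thesit; also added: fluorescent TMR peptide probe; schedule: 1 h incubation at room temperature before polarization reading; technique: fluorescence polarization from S- and P-plane intensities, G-factor corrected; control set: unlabelled peptide and DMSO controls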
CAL PDZ FP-2: untagged CAL PDZ binding inhibitors, primary screen, biochemical, fluorescence polarization, HTS; Golgi-associated PDZ and coiled-coil motif-containing protein (Homo sapiens), Q9HD26; inhibition, % at 24.9 µM; purified CAL PDZ, TMR-peptide fluorescence polarization, 1 h; 300,000 compounds, 0.92% hits; AID 602252, 2012;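 active = mean inhibition of at least 30% with at least half of replicates also reaching 30%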
ARNT-TACC3 inh: disruptors of ARNT/TACC3 protein interaction, primary screen, biochemical, AlphaScreen, single concentration | Transforming acidic coiled-coil-containing protein 3 (Homo sapiens), Q9Y6A5 | AlphaScreen His-ARNT PAS-B/GST-TACC3 binding, luminescence; TACC3 fragment carries E629A point mutation | inhibition, % at 9.99 µM | 390,000 compounds, 0.66% hits;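 active = mean inhibition of replicates at least 50% and at least half of replicates each reaching 50%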
Dyrk1A ADPGlo: rat Dyrk1A kinase inhibitors, primary screen, biochemical, single point, plate reader | ADP-Glo luminescence, NFATc1 peptide | inhibition, % at 12.5 µM | 310,000 compounds, 0.43% hits; in the data active = inhibition above about 50%
Numbers stand for hits; – = inactive; · = not tested or not shown; + = active, no number.

SMILES	CAL PDZ FP-1	CAL PDZ FP-2	ARNT-TACC3 inh	Dyrk1A ADPGlo
CCS(=O)(=O)c1ccc(OC)c(N=Nc2ccc(O)c3ncccc23)c1	–	–	–	–
Cc1cc(Cl)ccc1N(CC(=O)NCCSCc1ccco1)S(C)(=O)=O	–	99	–	–
Cc1ccccc1-c1ccc2c(c1)O[C@@H](CN(C)C(=O)C1CC1)[C@H](C)CN([C@H](C)CO)S2(=O)=O	·	·	–	·
O=C1C2C3C=CC(O3)C2C(=O)N1N=Cc1cccc2ccccc12 (configuration not stated)	–	111.6	–	–
CCN=c1scc(-c2ccc(F)cc2)n1/N=C/c1ccccn1	–	·	–	–
O=C(Nc1ccc(NC(=O)c2cccs2)cc1)c1cccnc1	–	–	–	–
CC(=O)c1cccc(NC(=O)Cn2cnc(S(=O)(=O)N3CCCCC3)c2)c1	–	–	–	–
Cc1[nH]c(=O)[nH]c(=O)c1/C=C/C(=O)O	–	70	–	–
C=CCCCCCCCCC(=O)NNC1CC(=O)N(c2ccccc2)C1=O (configuration not stated)	–	48.6	–	·
C(=N\Nc1nc2ccccc2[nH]1)/c1cccc2cccnc12	–	·	61	–
COc1ccccc1N1CCN(S(=O)(=O)c2ccc3c(c2)NC(=O)C(C)S3)CC1 (configuration not stated)	–	114	–	–
Cc1noc(NS(=O)(=O)c2ccc(NC(=O)CSc3nc4ccccc4[nH]3)cc2)c1C	–	–	–	–
O=C(Nc1ccc(/C=C/c2nc3ccccc3o2)cc1)c1c(F)cccc1F	–	–	–	–
COc1ccc(CN(C)C[C@H]2Oc3c(NS(=O)(=O)c4cn(C)cn4)cccc3C(=O)N([C@@H](C)CO)C[C@H]2C)cc1	·	·	–	·
CCOC(=O)Nc1nc(C)c(C(=O)c2ccc(Cl)cc2)s1	·	–	–	–
O=[N+]([O-])c1ccc(CP(=O)(c2ccccc2)c2ccccc2)cc1	–	–	–	–
Cc1noc(C)c1COc1ccc(C(=O)NCCc2ccc(F)cc2)cc1	–	·	–	–
O=C(CN1CC(=O)Oc2ccccc21)OCC(=O)c1ccc(F)cc1	–	–	62.8	–
Cc1noc(C)c1NC(=O)Nc1ccc2c(c1)C(=O)N([C@@H](C)CO)C[C@H](C)[C@H](CN(C)S(=O)(=O)c1cn(C)cn1)O2	·	·	–	·
O=C(C[n+]1ccccc1)N/N=C/c1cc(Br)ccc1F	–	–	·	–
O=C(c1ccccc1)C1N=NCC1c1ccc(Cl)cc1 (configuration not stated)	–	174.1	–	–
Cc1ccc(Nc2cc(C)c3c(O)cccc3n2)cc1C	–	–	–	–
C[C@H](NC(=O)c1ccco1)C(=O)Nc1nc(-c2ccccn2)cs1	–	–	68	–
COc1ccc(CCNS(=O)(=O)CCNC(=O)c2ccc(OC)cc2)cc1	–	–	–	–
COC(=O)C1=CN(Cc2ccc(OC)cc2)C=C(C(=O)OC)C1c1cc(OC)c(OC)c(OC)c1	–	–	+	–
SMILES	CAL PDZ FP-1	CAL PDZ FP-2	ARNT-TACC3 inh	Dyrk1A ADPGlo
C/C(=N\NC(=O)c1ccncc1)c1cccc(NC(=O)c2ccc(Cl)s2)c1	–	–	–	–
C[C@H](CO)N1C[C@H](C)[C@@H](CN(C)C(=O)c2ccccc2F)Oc2ncc(-c3cncnc3)cc2C1=O	·	·	–	·
Cc1nc(/C=[N+](\[O-])C(C)(C)/C=N/O)n(O)c1C	–	59	–	–
COc1ccccc1OCCNC(=O)c1ccc(Br)cc1	·	32.9	–	–
Cc1c(C(=O)N2CCN(c3ccccc3)CC2)sc2nc3n(c(=O)c12)CCC3	–	–	–	·
CC(=O)N/N=C/c1c(C)[nH]n(-c2ccccc2)c1=O	–	–	·	–
Cc1cccc(C)c1OCC(=O)N(Cc1ccc(N(C)C)cc1)C1CCS(=O)(=O)C1 (configuration not stated)	–	76	–	·
O=C(Nc1ccccc1)[C@@H]1CC=C[C@@H]2CCN(Cc3ccccc3)C(=O)[C@@H]21	–	–	–	–
CCC(=O)Nc1ccc2c(c1)C(=O)N(C)[C@H]1CC[C@@H](CC(=O)N[C@@H](C)c3ccccc3)O[C@H]1CO2	·	·	–	·
O=C(Nc1nc2ccccc2[nH]1)c1cc2ccccc2o1	–	45.7	–	–
C/C(CC(=O)Nc1ccc2c(c1)OCCO2)=N\NC(=O)COc1ccc(Cl)c(C)c1	–	47	–	–
COc1cc(SC)ccc1C(=O)NC1CCCCC1	–	47	–	–
CC1(C)CSC(=S)N1S(=O)(=O)c1ccccc1	–	–	64	–
COc1cc(C(=O)N2CCN(S(=O)(=O)c3cccs3)CC2)cc(OC)c1C	–	57.8	–	–
Nc1cc(C(=O)c2ccccc2)ccc1[N+](=O)[O-]	–	37	–	–
CCCCc1ccc(S(=O)(=O)Nc2nnc(C)s2)cc1	–	52	–	–
CCCC#Cc1cnc2c(c1)C(=O)N([C@H](C)CO)C[C@@H](C)[C@H](CN(C)C(=O)CN1CCOCC1)O2	·	·	–	·
O=c1[nH]c(Nc2ccc(F)cc2)cc2ccccc12	–	–	–	–
CN(C)CC(=O)Nc1ccc2c(c1)[C@@H]1C[C@@H](CC(=O)NCc3ccccn3)O[C@H](CO)[C@@H]1O2	·	·	–	·
O=C(NNC(=S)Nc1ccc(Cl)c(Cl)c1)c1ccccn1	–	–	74.8	–
Nc1ccc(CCn2ccnc2)cc1	–	·	62.8	–
O=C(N/N=C/c1cc([N+](=O)[O-])ccc1O)C1CCCCC1	–	–	67	–
Cc1sc(NC(=O)CN2CCCC2)nc1-c1ccc2c(c1)CCN2C(=O)c1cccc(F)c1	–	165	–	–
C[C@@H]1CN([C@@H](C)CO)C(=O)Cc2cc(NC(=O)Nc3ccc4c(c3)OCO4)ccc2O[C@@H]1CN(C)Cc1ccccc1	·	·	–	·
COc1ccc(C)cc1NC(=O)CSc1ccc(-c2sc(C)nc2C)nn1	–	–	–	–
SMILES	CAL PDZ FP-1	CAL PDZ FP-2	ARNT-TACC3 inh	Dyrk1A ADPGlo
CCOCCOc1cc(NCc2ccccc2)c2ncn(C(C)C)c2c1	–	–	19.5	–
CO[C@@H]1CN(C)C(=O)c2cc(NS(=O)(=O)c3ccc(C)cc3)ccc2OC[C@@H](C)N(Cc2nccs2)C[C@H]1C	·	·	–	·
C/C(N)=C(/C#N)C(=O)COC(=O)Cc1coc2ccc3ccccc3c12	–	79	–	·
COc1cc(/C=N/n2c(-c3cc(C)[nH]n3)n[nH]c2=S)cc(OC)c1OC	–	33.7	–	–
C/C(=N\O)C1CC(CC(=O)O)C1(C)C (configuration not stated)	–	43	–	–
Cc1noc(C)c1NC(=O)N(C)C[C@H]1Oc2c(NC(=O)Nc3ccc(C(F)(F)F)cc3)cccc2C(=O)N([C@H](C)CO)C[C@H]1C	·	·	–	·
